# Published values from different studies.
# Compare with care: the assays were run in different laboratories.
SMILES,system,conditions,Cmax
COc1nc(-c2cc(C)c(N[C@@H](C)c3ccc(F)cc3)nn2)ccc1-n1cnc(C)c1,"male CD-1 mouse, plasma","intravenous, 1 mg/kg, single dose",768 ng/mL
CC(C)Oc1c(NC(=O)c2ccc(NC(=O)[C@H](CC(N)=O)NC(=O)c3ccc(NC(=O)c4ccc(C#N)cc4)cc3)cc2)ccc(C(=O)Nc2ccc(C(=O)O)cc2)c1O,"male CD-1 mouse, plasma","subcutaneous, 5 mg/kg, single dose",129 ng/mL
OC[C@H]1O[C@@H](c2ccc(Cl)c(Cc3ccc(O[C@H]4CCOC4)cc3)c2)[C@H](O)[C@@H](O)[C@@H]1O,"CD-1 mouse, plasma","oral, 10 mg/kg",2460 ng/mL
CNCCN(C)c1cc(C#N)cc(CCc2cc(C)cc(N)n2)c1,"male BALB/c mouse, brain","oral, 10 mg/kg",39.3 ng/g
COc1ccc2nccc(N3CCc4c(cc(Cn5ccnc5)cc4-c4cn(C)nc4C(F)(F)F)C3=O)c2c1,"male CD-1 mouse, plasma","oral, 10 mg/kg",1150 ng/mL
CN1C(=O)c2ccccc2[S@+]([O-])c2ccc(C(=O)NCCc3cccs3)cc21,"male C57BL/6 mouse, brain","intraperitoneal, 30 mg/kg, single dose",1720 ng/g
CC(C)(C)c1ccc(O)c(CN(Cc2cc(C(C)(C)C)ccc2O)C2CCC(NC(N)=O)CC2)c1 (stereo not drawn),"male C57BL/6 mouse, plasma","intraperitoneal, 10 mg/kg, single dose",2240 ng/mL
Cc1ncsc1-c1ccc(CNC(=O)[C@@H]2C[C@@H](O)CN2C(=O)[C@@H](NC(=O)CCCCCCCCCC(=O)N2CCN(CC[C@H](NC(=O)C3(N)CCN(c4ncnc5[nH]ccc45)CC3)c3ccc(Cl)cc3)CC2)C(C)(C)C)cc1,"mouse, plasma","intraperitoneal, 75 mg/kg, single dose",10 µM
CSc1cc(Oc2ccnc3[nH]c(=O)cnc23)ccc1NC(=O)Nc1cc(C(C)(C)C)nn1-c1ccccc1,"BALB/c mouse, plasma","oral, 10 mg/kg",54.2 µM
CNC(=O)[C@H](Cc1c[nH]cn1)NC(=O)CN(CCCc1ccccc1)CC(=O)O,"male C57BL/6 mouse, plasma","intraperitoneal, 30 mg/kg",11000 ng/mL
Cc1c2c(n(-c3ccc(F)cc3Cl)c1-c1ccc(OS(=O)(=O)CCC(F)(F)F)cc1)CCN(N1CCCCC1)C2=O,"mouse, plasma","oral, 6 µmol/kg, single dose",0.04 µM
CNC(=O)c1ccccc1Nc1cc(Nc2ccc(N3CCOCC3)cc2OC)ncc1C(F)(F)F,"BALB/c mouse, plasma","oral, 150 mg/kg",~14 µM
CCOc1ccc(Cc2cc([C@@H]3O[C@H](CO)[C@@H](O)[C@H](O)[C@H]3O)ccc2Cl)cc1,"male C57BL/6 mouse, plasma","intravenous, 1 mg/kg",1170 ng/mL
NC(=O)c1cccc(-c2c[nH]c3ncnc(N4CCOCC4)c23)c1,"female C57BL/6 mouse, plasma","intraperitoneal, 10 mg/kg",11 µM
CC(=O)O[C@H]1C(=O)[C@@]2(C)[C@H]([C@H](OC(=O)c3ccccc3)[C@]3(O)C[C@H](OC(=O)[C@H](O)[C@@H](NC(=O)c4ccccc4)c4ccccc4)C(C)=C1C3(C)C)[C@]1(OC(C)=O)CO[C@@H]1C[C@@H]2O,"SCID mouse, plasma","intraperitoneal, 10 mg/kg, single dose",2100 ng/mL
CC(C)(O)c1cn(-c2ccc(-c3ccc(CO)c(S(C)(=O)=O)c3)cc2)c(Cc2ccccc2Cl)n1,"male C57BL/6 mouse, serum","oral, 10 mg/kg",3.2 µM
COc1ccc(C(O)COc2ccc(-c3csc(-c4ccc(OCC(O)c5ccc(OC)c(OC)c5)cc4)n3)cc2)cc1OC (stereo not drawn),"C57BL/6 mouse, plasma","oral, 75 mg/kg",7680 ng/mL
Cc1noc([C@H](Cc2c[nH]cn2)NC(=O)CN(CCCc2ccccc2)CC(=O)O)n1,"male C57BL/6 mouse, plasma","intraperitoneal, 30 mg/kg",5800 ng/mL
COc1ccc([C@@]23Oc4cc(OC)cc(OC)c4[C@]2(O)[C@H](O)[C@H](C(=O)N(C)C)[C@H]3c2ccccc2)cc1,"mouse, plasma","oral, 5 mg/kg",~0.8 µM
CC1(C)CC[C@]2(C(=O)O)CC[C@]3(C)C(=CC[C@@H]4[C@@]5(C)C[C@@H](O)[C@H](OC(=O)/C=C/c6ccc(O)cc6)C(C)(C)[C@@H]5CC[C@]43C)[C@@H]2C1 (relative stereo),"mouse, brain","intraperitoneal, 85 µmol/kg, single dose",1.75 µM
Cc1c(C(=O)NN2CCCCC2)nn(-c2ccc(Cl)cc2Cl)c1-c1ccc(Cl)cc1,"mouse, plasma","oral, 20 µmol/kg, single dose",1.05 µM
Nc1ncc(-c2ccncc2)nc1Nc1ccc2[nH]ccc2c1,"male C57BL/6 mouse, plasma","oral, 30 mg/kg",7 µM
Cc1cc(Nc2ccc(S(F)(F)(F)(F)F)cc2)n2ccnc2n1,"male Swiss mouse, plasma","oral, 100 mg/kg, single dose",29 µM
CCc1cc(OC)c2nccc(N3CCc4c(cc(Cn5ccnc5)cc4-c4cn(C)nc4C(F)(F)F)C3=O)c2c1,"male CD-1 mouse, plasma","oral, 50 mg/kg",29000 ng/mL
COc1nc(-c2cc(C)c(N[C@@H](C)c3c(F)cc(F)cc3F)nn2)ccc1-n1cnc(C)c1,"male CD-1 mouse, plasma","oral, 5 mg/kg, single dose",1010 ng/mL
NS(=O)(=O)c1ccc(-c2cc(Nc3ccc(OC(F)(F)F)cc3)ncn2)cc1,"male BALB/c mouse, plasma","oral, 20 mg/kg",2000 ng/mL
CC(C)(O)c1cn(-c2ccc(-c3cccc(S(C)(=O)=O)c3)cc2)c(C(C)(C)c2ccccc2Cl)n1,"male C57BL/6 mouse, serum","oral, 10 mg/kg",15 µM
CC(C)N1Cc2cc(C(F)(F)F)ncc2C2=CN=C(NCc3c(F)ccc4c3CCO4)N3C=NC(C1=O)C23 (stereo not drawn),"male CD-1 mouse, plasma","oral, 10 mg/kg",5070 ng/mL
CN1CCN(C(=O)CN[C@@H]2C[C@H]2c2ccc(OCc3ccccc3)cc2)CC1,"mouse, plasma","intraperitoneal, 10 mg/kg",542 ng/mL
CC[C@H](C)[C@@H]1NC(=O)[C@@](C)(NC(=O)[C@H](CCCNC(=N)N)NC(=O)[C@H](CC(C)C)NC(=O)[C@@H](NC(=O)[C@H](CCC(N)=O)NC(=O)[C@H](CC(C)C)NC(C)=O)[C@@H](C)O)CCCC=CCCC[C@@](C)(C(=O)N[C@@H](CC(C)C)C(=O)N[C@@H](Cc2ccc3ccccc3c2)C(N)=O)NC(=O)[C@H](CCCNC(=N)N)NC(=O)[C@H](CCC(N)=O)NC1=O,"male BALB/c mouse, plasma","intravenous, 5 mg/kg",41 µM
C=CC(=O)N1CC2CC(n3nc(-c4ccc(C(=O)Nc5ccccn5)cc4)c4c(N)ncnc43)CC2C1 (stereo not drawn),"SCID mouse, plasma","oral, 3 mg/kg",703 ng/mL
COc1cc2c(Nc3ccc(Cl)c(Cl)c3F)ncnc2cc1OC[C@@H]1C[C@@H]2CN(C)C[C@@H]2C1,"FVB mouse, plasma","oral, 70 mg/kg, single dose",3780 ng/mL
Cc1nc(-c2cnc(NC(C)C)n(C)c2=O)ccc1Oc1ccnc(-c2cnn(C)c2)c1,"female mouse, plasma","oral, 15 mg/kg, single dose",9360 ng/mL
COc1cc(OC)c2nccc(N3CCc4c(cc(Cn5ccnc5)cc4-c4cn(C)nc4C(F)(F)F)C3=O)c2c1,"male CD-1 mouse, plasma","oral, 50 mg/kg",19700 ng/mL
CN1CCN(C(=O)c2cc3c(Nc4ccc(OC(F)(F)F)cc4)ncnc3s2)CC1,"male BALB/c mouse, plasma","oral, 20 mg/kg",1090 ng/mL
Cc1ccc2cncc(N3CCc4c(cc(Cn5ccnc5)cc4-c4cn(C)nc4C(F)(F)F)C3=O)c2c1,"male CD-1 mouse, plasma","oral, 50 mg/kg",6580 ng/mL
Cn1cnc2c(F)c(Nc3ccc(Br)cc3Cl)c(C(=O)NOCCO)cc21,"nude mouse, liver","oral, 10 mg/kg, single dose, tumour-bearing",1440 ng/g
CNC(=O)c1cc(Oc2ccc(NC(=O)Nc3ccc(Cl)c(C(F)(F)F)c3)c(F)c2)ccn1,"male mouse, plasma","oral, 10 mg/kg, single dose",3300 ng/mL
COc1nc(-c2cc(C)c(N[C@@H](C)c3cc(F)cc(F)c3)nn2)ccc1-n1cnc(C)c1,"male CD-1 mouse, plasma","intravenous, 1 mg/kg, single dose",699 ng/mL
Cc1ccc(NC(=O)c2ccc(CN3CCN(C)CC3)cc2)cc1Nc1nccc(-c2cncc(-c3oncc3C)c2)n1,"male C57BL/6 mouse, plasma","oral, 100 mg/kg/day",5060 ng/mL
COc1cc(C(=O)N2CCC(N3CCN(C)CC3)CC2)ccc1Nc1ncc2c(n1)N(C)c1ccccc1C(=O)N2C,"mouse, plasma","oral, 10 mg/kg",1620 ng/mL
Cc1c2c(n(-c3ccc(Cl)cc3Cl)c1-c1ccc(OS(=O)(=O)CCC(F)(F)F)cc1)CCN(N1CCCCC1)C2=O,"mouse, plasma","oral, 6 µmol/kg, single dose",0.48 µM
CN1CCC[C@H](CN2c3ccccc3Sc3ccccc32)C1.Cl,"mouse, plasma","oral, 64 mg/kg, single dose",1180 ng/mL
CCc1cc(C(=O)NC)c2nccc(N3CCc4c(cc(Cn5ccnc5)cc4-c4cn(C)nc4C(F)(F)F)C3=O)c2c1,"male CD-1 mouse, plasma","oral, 50 mg/kg",25100 ng/mL
CCN1CCN(Cc2cc(NC(=O)c3ccc(C)c(-c4ccc5nc(NC(=O)C6CC6)cn5n4)c3)cc(C(F)(F)F)c2)CC1,"Swiss mouse, plasma","intraperitoneal, 3 mg/kg",340 ng/mL
CCc1ccc(Cc2cc([C@@H]3O[C@H](CO)[C@@H](O)[C@H](O)[C@H]3O)cc3c2CCC3)cc1,"male C57BL/6 mouse, plasma","intravenous, 1 mg/kg",1300 ng/mL
Nc1nc(-c2ccccc2)nc2[nH]nc(Nc3ccc(C(F)(F)F)cc3)c12,"mouse, plasma","oral, 100 mg/kg",1250 ng/mL
CS(=O)(=O)CCNCc1ccc(-c2ccc3ncnc(Nc4ccc(OCc5cccc(F)c5)c(Cl)c4)c3c2)o1,"nude mouse, plasma","oral, 200 mg/kg, single dose",16600 ng/mL
